Reference: ChEMBL document CHEMBL1143592, “N-terminal sugar conjugation and C-terminal Thr-for-Thr(ol) exchange in radioiodinated Tyr3-octreotide: effect on cellular ligand trafficking in vitro and tumor accumulation in vivo” (J Med Chem, 2005)
Blank lines part the entries; values can stand above or below the compound they belong to.

Columns and labels:
Type in all cases: cell-based
[1] = biological target: T1, Somatostatin receptor type 3 (Homo sapiens, UniProt P32745); assay: In vitro inhibition of [125I][Leu8,D-Trp22,Tyr25] somatostatin 28 binding to human somatostatin receptor type 3 expressed in CCL39 cells; (n=2)
T1 sequence (P32745 whole entry): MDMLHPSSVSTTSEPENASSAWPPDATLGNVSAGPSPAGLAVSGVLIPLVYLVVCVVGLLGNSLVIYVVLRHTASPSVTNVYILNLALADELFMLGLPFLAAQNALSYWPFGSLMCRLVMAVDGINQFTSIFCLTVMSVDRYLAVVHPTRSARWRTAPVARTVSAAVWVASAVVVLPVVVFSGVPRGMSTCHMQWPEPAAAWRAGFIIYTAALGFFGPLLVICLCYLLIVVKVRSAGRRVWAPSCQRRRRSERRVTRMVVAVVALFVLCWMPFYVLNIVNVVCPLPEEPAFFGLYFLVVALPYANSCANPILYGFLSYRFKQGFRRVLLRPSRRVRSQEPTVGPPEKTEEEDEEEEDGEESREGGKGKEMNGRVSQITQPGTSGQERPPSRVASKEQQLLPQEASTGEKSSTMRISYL
How it was run: (§1)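 Receptor autoradiography on sections of cell membrane pellets from CHO-K1 (sst1, sst5) or CCL39 (sst2–4) cells stably expressing the human subtype. Full displacement of [125I][Leu8,D-Trp22,Tyr25]somatostatin 28 by unlabeled peptide, 0.1–1000 nM, with somatostatin 28 run in parallel as control. IC50 derived by computer-assisted image analysis, quantified against cross-calibrated [125I] tissue standards.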

[2] = biological target: T2, Somatostatin receptor type 4 (Homo sapiens, UniProt P31391); assay: In vitro inhibition of [125I][Leu8,D-Trp22,Tyr25] somatostatin 28 binding to human somatostatin receptor type 4 expressed in CCL39 cells; (n=2); how it was run: as §1
T2 sequence (P31391 whole entry): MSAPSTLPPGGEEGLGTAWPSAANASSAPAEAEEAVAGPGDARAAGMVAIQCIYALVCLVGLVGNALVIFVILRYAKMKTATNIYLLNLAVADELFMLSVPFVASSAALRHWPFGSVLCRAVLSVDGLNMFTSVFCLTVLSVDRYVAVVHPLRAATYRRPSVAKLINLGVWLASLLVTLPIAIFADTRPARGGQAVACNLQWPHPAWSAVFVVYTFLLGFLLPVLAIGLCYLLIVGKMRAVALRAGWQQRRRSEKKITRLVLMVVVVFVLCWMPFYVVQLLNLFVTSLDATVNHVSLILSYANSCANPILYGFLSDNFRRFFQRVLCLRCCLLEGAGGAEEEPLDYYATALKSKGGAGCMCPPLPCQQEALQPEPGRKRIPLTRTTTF

[3] = biological target: T3, Somatostatin receptor type 1 (Homo sapiens, UniProt P30872); assay: In vitro inhibitory concentration against somatostatin receptor type 1 expressed in CHO-K1 cells using [125I][Leu8,D-Trp22,Tyr25] somatostatin 28 as radioligand; (n=2); how it was run: as §1
T3 sequence (P30872 whole entry): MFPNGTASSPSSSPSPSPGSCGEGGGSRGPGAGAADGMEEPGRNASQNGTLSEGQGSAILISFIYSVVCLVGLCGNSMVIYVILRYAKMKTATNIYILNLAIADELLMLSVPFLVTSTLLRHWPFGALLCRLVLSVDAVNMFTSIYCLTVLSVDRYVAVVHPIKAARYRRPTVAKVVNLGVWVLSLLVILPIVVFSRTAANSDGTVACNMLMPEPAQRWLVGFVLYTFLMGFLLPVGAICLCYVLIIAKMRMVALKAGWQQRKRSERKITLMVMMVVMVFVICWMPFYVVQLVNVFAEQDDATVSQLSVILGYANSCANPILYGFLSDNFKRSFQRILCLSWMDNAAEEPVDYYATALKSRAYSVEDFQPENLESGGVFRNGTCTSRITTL

[4] = biological target: T3, Somatostatin receptor type 1; assay: In vitro inhibition of [125I][Leu8,D-Trp22,Tyr25] somatostatin 28 binding to human somatostatin receptor type 1 expressed in CHO-K1 cells; (n=7); how it was run: as §1
[5] = biological target: T1, Somatostatin receptor type 3; assay: In vitro inhibition of [125I][Leu8,D-Trp22,Tyr25] somatostatin 28 binding to human somatostatin receptor type 3 expressed in CCL39 cells; (n=4); how it was run: as §1
[6] = biological target: T2, Somatostatin receptor type 4; assay: In vitro inhibition of [125I][Leu8,D-Trp22,Tyr25] somatostatin 28 binding to human somatostatin receptor type 4 expressed in CCL39 cells; (n=6)
[7] = biological target: Somatostatin receptor type 5 (Homo sapiens, UniProt P35346); assay: In vitro inhibition of [125I][Leu8,D-Trp22,Tyr25] somatostatin 28 binding to human somatostatin receptor type 5 expressed in CHO-K1 cells; (n=6)
Sequence of Somatostatin receptor type 5 (P35346 whole entry): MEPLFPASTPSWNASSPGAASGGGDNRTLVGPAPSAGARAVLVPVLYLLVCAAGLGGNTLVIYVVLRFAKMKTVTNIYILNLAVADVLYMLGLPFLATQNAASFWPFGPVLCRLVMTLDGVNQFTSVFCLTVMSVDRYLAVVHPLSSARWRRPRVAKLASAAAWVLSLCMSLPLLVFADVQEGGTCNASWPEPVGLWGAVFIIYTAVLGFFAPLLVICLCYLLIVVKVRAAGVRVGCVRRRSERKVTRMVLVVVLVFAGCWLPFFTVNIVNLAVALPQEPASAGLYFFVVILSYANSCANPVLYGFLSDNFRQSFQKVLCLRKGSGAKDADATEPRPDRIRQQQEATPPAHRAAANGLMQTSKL

[8] = biological target: T3, Somatostatin receptor type 1; assay: In vitro inhibition of [125I][Leu8,D-Trp22,Tyr25] somatostatin 28 binding to human somatostatin receptor type 1 expressed in CHO-K1 cells; (n=5)
[9] = biological target: T1, Somatostatin receptor type 3; assay: In vitro inhibition of [125I][Leu8,D-Trp22,Tyr25] somatostatin 28 binding to human somatostatin receptor type 3 expressed in CCL39 cells; (n=5)
[10] = biological target: T2, Somatostatin receptor type 4; assay: In vitro inhibition of [125I][Leu8,D-Trp22,Tyr25] somatostatin 28 binding to human somatostatin receptor type 4 expressed in CCL39 cells; (n=5)

IC50 [1]: 330 nM
IC50 [2]: 346 nM
IC50 [3]: > 1000 nM
SMILES: C[C@H](O)[C@@H](CO)NC(=O)[C@@H]1CSSC[C@H](NC(=O)[C@H](N)Cc2ccccc2)C(=O)N[C@@H](Cc2ccc(O)cc2)C(=O)N[C@H](Cc2c[nH]c3ccccc23)C(=O)N[C@@H](CCCCN)C(=O)N[C@@H]([C@@H](C)O)C(=O)N1

IC50 [4]: > 10000 nM
IC50 [5]: 880 nM
IC50 [6]: > 1000 nM
IC50 [7]: 393 nM
SMILES: C[C@@H](O)[C@@H]1NC(=O)[C@H](CCCCN)NC(=O)[C@@H](Cc2c[nH]c3ccccc23)NC(=O)[C@H](Cc2ccc(O)cc2)NC(=O)[C@@H](NC(=O)[C@@H](Cc2ccccc2)NC(=O)CN2CCN(CC(=O)O)CCN(CC(=O)O)CCN(CC(=O)O)CC2)CSSC[C@@H](C(=O)N[C@H](CO)[C@@H](C)O)NC1=O [EDOTREOTIDE]

IC50 [8]: > 1000 nM
IC50 [9]: 186 nM
IC50 [10]: 729 nM
SMILES: C[C@H](O)[C@@H](CO)NC(=O)[C@@H]1CSSC[C@H](NC(=O)[C@H](N)Cc2ccccc2)C(=O)N[C@@H](Cc2ccc(O)c(I)c2)C(=O)N[C@H](Cc2c[nH]c3ccccc23)C(=O)N[C@@H](CCCCN)C(=O)N[C@@H]([C@@H](C)O)C(=O)N1
